From ChEMBL document CHEMBL4422632, “Design of Novel Inhibitors of Human Thymidine Phosphorylase: Synthesis, Enzyme Inhibition, in Vitro Toxicity, and Impact on Human Glioblastoma Cancer” (J Med Chem, 2019) come the findings set out here.

The source made the active and inactive calls. The rule behind the calls is not given here.

The subject of the assay is U-87 MG. Put plainly: Anti-angiogenic activity in tumor of human U87MG cells xenografted in nude BALB/c mouse assessed as reduction in CD31 staining at 50 mg/kg, ip administered for 14 days by immunohistochemistry. It counts as functional, organism-based. To be noted: U-87MG ATCC. Summed up:
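Male nude mice bearing subcutaneous right-flank xenografts of 5 x 10⁵ U-87 MG cells; dosing began at about 50 mm³ tumors, ip daily for 14 days. Tumors formalin-fixed, paraffin sections 3 µm; citrate pH 6 antigen retrieval at 95-98 °C; primary antibody overnight at 4 °C, HRP secondary, DAB. Positive area quantified by optical density at x200, 4 images per tumor; mean ± SEM, one-way ANOVA with Dunnett.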
In general terms: Xenograft models place foreign cells or tissue in a host animal.

Take `O=c1[nH]c(CNC(CO)CO)c(I)c(=O)[nH]1`: the outcome was Active.
